# “And” between values parts separate entries of the source, which are not always exact repeats. Identical values can stand only once.
# Assays:
# Mus musculus [1] = species on record: Mus musculus; experiment: Mean time survival (MTS) of the mice at the end of 28 or 49 days.; type: functional
# Summary of the method: (§1)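 Inocula were TK⁻ HSV-1 at 10⁶ CCID50/0.05 mL or HSV-1 KOS at 10^4.7 PFU/0.05 mL. Test formulations in DMSO were applied topically four times daily for 5 days, starting at infection. Skin lesions, hind-leg paralysis and death were recorded daily for 28 (KOS) or 49 (TK⁻) days, with five mice per group.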
# Mus musculus [2] = experiment: Topical treatment of intracutaneous TK- herpes simplex virus type 1 of strain VMW 1837 infection of Nu/nu mice for mean day of appearance of skin lesions and/or paralysis of the hind legs at 0.3% concentration (v/v in DMSO); type: functional; summary of the method: as §1
# Mus musculus [3] = experiment: Topical treatment of intracutaneous TK- herpes simplex virus type 1 of strain VMW 1837 infection of Nu/nu mice for mean day of appearance of skin lesions and/or paralysis of the hind legs at 1% concentration (v/v in DMSO); type: functional; summary of the method: as §1
# Mus musculus [4] = experiment: Topical treatment of intracutaneous TK- herpes simplex virus type 1 of strain VMW 1837 infection of Nu/nu mice for mean day of appearance of skin lesions and/or paralysis of the hind legs at 3% concentration (v/v in DMSO); type: functional; summary of the method: as §1
# Oryctolagus cuniculus [5] = species on record: Oryctolagus cuniculus; experiment: Evaluated for the minimum cytotoxic concentration (MCC) upon preincubation of rabbit kidney cells; type: functional
# Summary of the method: (§2)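 Primary rabbit kidney cell cultures were exposed to compounds, some preincubated 24 h at 37 °C in medium with 10% fetal calf serum. The minimum cytotoxic concentration was the level causing a microscopically detectable change in normal cell morphology.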
# Oryctolagus cuniculus [6] = species on record: Oryctolagus cuniculus; experiment: Evaluated for the minimum cytotoxic concentration (MCC) upon preincubation of rabbit kidney cells in medium containing 10% fetal calf serum at 37 degree Celsius for 24 hr; type: functional; conditions: Oryctolagus cuniculus, kidney; read-out: MCC; summary of the method: as §2
# [7] = tested on: Vesicular stomatitis virus; experiment: Evaluated for the minimum inhibitory concentration (MIC) in primary rabbit kidney (PRK) by 50% upon pre-incubation in medium containing 10% fetal calf serum at 37 degree Centigrade for 24 hr against Vesicular stomatitis virus; type: functional
# Summary of the method: (§3)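 Compounds were preincubated in medium with 10% fetal calf serum for 24 h at 37 °C before addition to the cells. Confluent primary rabbit kidney monolayers were infected with 100 CCID50 of virus and adsorbed for 1 h. Residual virus was removed and cells were incubated with varying compound concentrations. The endpoint was 50% reduction of cytopathogenicity, read when infected controls reached full CPE.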
# [8] = tested on: Vesicular stomatitis virus; experiment: Evaluated for the minimum inhibitory concentration (MIC) in primary rabbit kidney (PRK) by 50% against Vesicular stomatitis virus; type: functional
# Summary of the method: (§4)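 Confluent primary rabbit kidney cell monolayers were infected with 100 CCID50 of virus. After 1 h adsorption, residual virus was removed and cells were incubated with serial compound concentrations. Cytopathogenicity was scored once it reached completion in untreated infected controls. The endpoint was the concentration reducing virus-induced cytopathogenicity by 50%.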
# Vaccinia virus [9] = experiment: Evaluated for the minimum inhibitory concentration (MIC) in primary rabbit kidney (PRK) by 50% upon pre-incubation in medium containing 10% fetal calf serum at 37 degree Centigrade for 24 hr against Vaccinia virus; type: functional; conditions: Orthopoxvirus vaccinia; summary of the method: as §3
# Human alphaherpesvirus 1 [10] = experiment: Evaluated for the minimum inhibitory concentration (MIC) in primary rabbit kidney (PRK) by 50% upon pre-incubation in medium containing 10% fetal calf serum at 37 degree Centigrade for 24 hr against TK- herpes simplex virus type 1 (TK- HSV-1) with st; type: functional; summary of the method: as §3
# Vaccinia virus [11] = experiment: Evaluated for the minimum inhibitory concentration (MIC) in primary rabbit kidney (PRK) by 50% against Vaccinia virus; type: functional; conditions: Orthopoxvirus vaccinia; summary of the method: as §4
# Human alphaherpesvirus 2 [12] = experiment: Evaluated for the minimum inhibitory concentration (MIC) in primary rabbit kidney (PRK) by 50% upon preincubation in medium containing 10% fetal calf serum at 37 degree Celsius for 24 hr against herpes simplex virus type-2 (HSV-2) with strains Ly; type: functional; summary of the method: as §3
# Human alphaherpesvirus 1 [13] = experiment: Evaluated for the minimum inhibitory concentration (MIC) in primary rabbit kidney (PRK) by 50% against TK- herpes simplex virus type 1 (TK- HSV-1) with strain B2006; type: functional; summary of the method: as §4
# Human alphaherpesvirus 1 [14] = experiment: Evaluated for the minimum inhibitory concentration (MIC) in primary rabbit kidney (PRK) by 50% against TK- herpes simplex virus type 1 (TK- HSV-1) with strain VMW 1837.; type: functional; summary of the method: as §4
# Human alphaherpesvirus 1 [15] = experiment: Evaluated for the minimum inhibitory concentration (MIC) in primary rabbit kidney (PRK) by 50% against herpes simplex virus type-1 (HSV-1) with strains KOS; type: functional
# Summary of the method: (§5)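 Confluent primary rabbit kidney cell cultures infected with 100 CCID50 virus; after 1 h adsorption residual virus removed and cells incubated with varying compound concentrations. Cytopathogenicity scored when complete in infected untreated controls; MIC = concentration reducing virus-induced cytopathogenicity by 50%. Compounds tested as such or after preincubation in medium with 10% fetal calf serum, 24 h, 37 °C.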
# Human alphaherpesvirus 1 [16] = experiment: Evaluated for the minimum inhibitory concentration (MIC) in primary rabbit kidney (PRK) by 50% against herpes simplex virus type-1 (HSV-1) with strains McIntyre; type: functional; summary of the method: as §5
# Human alphaherpesvirus 1 [17] = experiment: Evaluated for the minimum inhibitory concentration (MIC) in primary rabbit kidney (PRK) by 50% upon preincubation in medium containing 10% fetal calf serum at 37 degree Centigrade for 24 hr against herpes simplex virus type-1 (HSV-1) with strain McI; type: functional; summary of the method: as §3
# Human alphaherpesvirus 1 [18] = experiment: Evaluated for the minimum inhibitory concentration (MIC) in primary rabbit kidney (PRK) by 50% upon preincubation in medium containing 10% fetal calf serum at 37 degree Celsius for 24 hr against herpes simplex virus type-1 (HSV-1) with strainF; type: functional; summary of the method: as §3
# Human alphaherpesvirus 1 [19] = experiment: Evaluated for the minimum inhibitory concentration (MIC) in primary rabbit kidney (PRK) by 50% upon pre-incubation in medium containing 10% fetal calf serum at 37 degree Centigrade for 24 hr against herpes simplex virus type-1 (HSV-1) with strainKOS; type: functional; summary of the method: as §3
# Human alphaherpesvirus 2 [20] = experiment: Evaluated for the minimum inhibitory concentration (MIC) in primary rabbit kidney (PRK) by 50% against herpes simplex virus type-2 (HSV-2) with strains 196; type: functional; summary of the method: as §5
# Human alphaherpesvirus 2 [21] = experiment: Evaluated for the minimum inhibitory concentration (MIC) in primary rabbit kidney (PRK) by 50% against herpes simplex virus type-2 (HSV-2) with strains G; type: functional; summary of the method: as §4
# Human alphaherpesvirus 2 [22] = experiment: Evaluated for the minimum inhibitory concentration (MIC) in primary rabbit kidney (PRK) by 50% against herpes simplex virus type-2 (HSV-2) with strains Lyons; type: functional; summary of the method: as §5
# Human alphaherpesvirus 2 [23] = experiment: Evaluated for the minimum inhibitory concentration (MIC) in primary rabbit kidney (PRK) by 50% upon preincubation in medium containing 10% fetal calf serum at 37 degree Centigrade for 24 hr against herpes simplex virus type-2 (HSV-2) with strains 19; type: functional; summary of the method: as §3
# Human alphaherpesvirus 2 [24] = experiment: Evaluated for the minimum inhibitory concentration (MIC) in primary rabbit kidney (PRK) by 50% upon preincubation in medium containing 10% fetal calf serum at 37 degree Celsius for 24 hr against herpes simplex virus type-2 (HSV-2) with strains G; type: functional; summary of the method: as §3
# Human alphaherpesvirus 1 [25] = experiment: Evaluated for the minimum inhibitory concentration (MIC) in primary rabbit kidney (PRK) by 50% against herpes simplex virus type-1 (HSV-1) with strains F; type: functional; summary of the method: as §5
# Human alphaherpesvirus 1 [26] = experiment: Evaluated for the minimum inhibitory concentration (MIC) in primary rabbit kidney (PRK) by 50% upon preincubation in medium containing 10% fetal calf serum at 37 degree Centigrade for 24 hr against TK- herpes simplex virus type 1 (TK- HSV-1) with st; type: functional; summary of the method: as §3
# [27] = pKa value was determined; type: physicochemical
smiles,measurement,setting,value
CS(=O)(=O)c1ccc(OP(=O)(OC[C@H]2O[C@@H](n3cc(/C=C/Br)c(=O)[nH]c3=O)C[C@@H]2O)OC[C@H]2O[C@@H](n3cc(/C=C/Br)c(=O)[nH]c3=O)C[C@@H]2O)cc1,MTS,Mus musculus [1],15 days and 24.2 days and 37.8 days
same,Mean day appearance of lesions,Mus musculus [2],16.7
same,Mean day appearance of lesions,Mus musculus [3],10.4
same,Mean day appearance of lesions,Mus musculus [4],9.7
same,MCC,Oryctolagus cuniculus [5],> 400 µg/mL
same,MCC,Oryctolagus cuniculus [6],> 400 µg/mL
same,MIC,[7],> 400 µg/mL
same,MIC,[8],> 400 µg/mL
same,MIC,Vaccinia virus [9],70 µg/mL
same,MIC,Human alphaherpesvirus 1 [10],300 µg/mL
same,MIC,Vaccinia virus [11],> 400 µg/mL
same,MIC,Human alphaherpesvirus 2 [12],200 µg/mL
same,MIC,Human alphaherpesvirus 1 [13],> 400 µg/mL
same,MIC,Human alphaherpesvirus 1 [14],> 400 µg/mL
same,MIC,Human alphaherpesvirus 1 [15],2 µg/mL
same,MIC,Human alphaherpesvirus 1 [16],2 µg/mL
same,MIC,Human alphaherpesvirus 1 [17],0.7 µg/mL
same,MIC,Human alphaherpesvirus 1 [18],0.2 µg/mL
same,MIC,Human alphaherpesvirus 1 [19],0.2 µg/mL
same,MIC,Human alphaherpesvirus 2 [20],> 400 µg/mL
same,MIC,Human alphaherpesvirus 2 [21],> 200 µg/mL
same,MIC,Human alphaherpesvirus 2 [22],> 400 µg/mL
same,MIC,Human alphaherpesvirus 2 [23],> 400 µg/mL
same,MIC,Human alphaherpesvirus 2 [24],150 µg/mL
same,MIC,Human alphaherpesvirus 1 [25],2 µg/mL
same,MIC,Human alphaherpesvirus 1 [26],> 400 µg/mL
CC(=O)O[C@H]1C[C@H](n2cc(C)c(=O)[nH]c2=O)O[C@@H]1COP(=O)(OC[C@H]1O[C@@H](n2cc(C)c(=O)[nH]c2=O)C[C@@H]1OC(C)=O)Oc1cc(Cl)ccc1Cl,pKa,[27],7.5

# Source: ChEMBL document CHEMBL1124765, “Synthesis and biological properties of novel phosphotriesters: a new approach to the introduction of biologically active nucleotides into cells” (J Med Chem, 1990)
